{
  "source": "ChEMBL document CHEMBL1125636",
  "about": "“L-687,908, a potent hydroxyethylene-containing HIV protease inhibitor” (J Med Chem, 1991)",
  "key": {"H9": {"test_system": "H9", "test": "Minimum inhibitory concentration required to prevent HIV infection was determined in H9 human T-lymphoid cell culture", "type": "functional", "outline": "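H9 human T-lymphoid cells were infected with HIV-1 IIIb at a multiplicity of infection of 1.0%, with no compound present. Compound was added 1 day after infection, predissolved in DMSO and serially diluted in RPMI-1640 with 10% FBS. Medium with fresh compound was replaced every 2–3 days. Cells were harvested at 14 days and scored by immunofluorescence with anti-HIV-1 human serum. MIC was the lowest concentration totally preventing spread beyond the initially infected cells.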"}, "[1]": {"target": "Human immunodeficiency virus type 1 protease (Human immunodeficiency virus 1, UniProt Q72874)", "test": "Inhibition of HIV-1 protease", "type": "functional", "outline": "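HIV-1 protease peptide hydrolysis: octapeptide substrate H2N-ValSerGlnAsn(β-naphthyl-Ala)ProIle-Val-OH at 430 μM (Km = 160 μM), enzyme at 0.030 nM; cleavage quantitated by HPLC; IC50 from this readout.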"}, "Renin [2]": {"target": "T1, Renin (Rattus norvegicus, UniProt P08424)", "T1 sequence (P08424 whole entry)": "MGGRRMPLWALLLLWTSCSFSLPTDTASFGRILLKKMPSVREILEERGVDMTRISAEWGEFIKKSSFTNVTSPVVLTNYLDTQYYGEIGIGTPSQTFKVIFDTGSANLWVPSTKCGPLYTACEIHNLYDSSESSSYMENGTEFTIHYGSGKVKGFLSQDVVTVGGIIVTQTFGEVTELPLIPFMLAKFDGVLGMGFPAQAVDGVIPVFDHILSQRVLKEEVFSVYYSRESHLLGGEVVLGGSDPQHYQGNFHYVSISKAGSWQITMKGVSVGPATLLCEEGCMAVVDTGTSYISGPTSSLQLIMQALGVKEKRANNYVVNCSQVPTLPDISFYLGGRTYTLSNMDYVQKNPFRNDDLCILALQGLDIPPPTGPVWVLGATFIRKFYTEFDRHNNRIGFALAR", "test": "Concentration required to inhibit 50% activity of plasma renin was determined at pH 7.4; Inactive", "type": "functional, cell-free"}, "Renin [3]": {"target": "T1, Renin", "test": "Concentration required to inhibit 50% activity of renin was determined", "type": "functional", "outline": "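Purified plasma renin, assayed at pH 7.4; IC50 reported.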"}},
  "note": "Where a SMILES comes first, the peptide text is derived from it.",
  "data": [
    {"smiles": "CCC(C)C(NC(=O)[C@H](Cc1ccccc1)C[C@H](O)[C@H](Cc1ccccc1)NC(=O)OC(C)(C)C)C(=O)NCc1ccccc1", "note": "(stereo partly specified)", "values": [
      {"measurement": "MIC", "setting": "H9", "result": 1.5, "unit": "µM"},
      {"measurement": "IC50", "setting": "[1]", "result": 0.71, "unit": "nM"}
    ]},
    {"smiles": "CC(C)C[C@H](NC(=O)[C@H](Cc1ccccc1)C[C@H](O)[C@H](Cc1ccccc1)NC(=O)OC(C)(C)C)C(=O)N[C@@H](Cc1ccccc1)C(N)=O", "values": [
      {"measurement": "MIC", "setting": "H9", "result": 6, "unit": "µM"},
      {"measurement": "IC50", "setting": "[1]", "result": 0.6, "unit": "nM"},
      {"measurement": "IC50", "setting": "Renin [2]", "result": "> 10000", "unit": "nM"}
    ]},
    {"smiles": "CC(C)C[C@H](NC(=O)[C@H](Cc1ccccc1)C[C@H](O)[C@H](Cc1ccccc1)NC(=O)CC(C)(C)C)C(=O)N[C@@H](Cc1ccccc1)C(N)=O", "values": [
      {"measurement": "IC50", "setting": "[1]", "result": 6, "unit": "nM"}
    ]},
    {"smiles": "CC(C)CCNC(=O)[C@H](Cc1ccccc1)C[C@H](O)[C@H](Cc1ccccc1)NC(=O)OC(C)(C)C", "values": [
      {"measurement": "IC50", "setting": "[1]", "result": 470, "unit": "nM"}
    ]},
    {"smiles": "CC[C@H](C)[C@H](NC(=O)[C@H](C/C=C/c1ccccc1)C[C@H](O)[C@H](Cc1ccccc1)NC(=O)OC(C)(C)C)C(=O)NCc1nc2ccccc2[nH]1", "values": [
      {"measurement": "MIC", "setting": "H9", "result": 0.012, "unit": "µM"},
      {"measurement": "IC50", "setting": "[1]", "result": 0.03, "unit": "nM"}
    ]},
    {"smiles": "CC[C@H](C)[C@H](NC(=O)[C@H](Cc1ccccc1)C[C@H](O)[C@H](Cc1ccccc1)NC(=O)OC(C)(C)C)C(=O)NCc1nc2ccccc2[nH]1", "values": [
      {"measurement": "MIC", "setting": "H9", "result": 0.2, "unit": "µM"},
      {"measurement": "IC50", "setting": "[1]", "result": 0.07, "unit": "nM"}
    ]},
    {"smiles": "CC(C)CC(NC(=O)[C@H](Cc1ccccc1)C[C@H](O)[C@H](Cc1ccccc1)NC(=O)OC(C)(C)C)C(N)=O", "note": "(stereo partly specified)", "values": [
      {"measurement": "MIC", "setting": "H9", "result": 6, "unit": "µM"},
      {"measurement": "IC50", "setting": "[1]", "result": 12, "unit": "nM"}
    ]},
    {"smiles": "CC(C)C[C@H](NC(=O)[C@H](C/C=C/c1ccccc1)C[C@H](O)[C@H](Cc1ccccc1)NC(=O)OC(C)(C)C)C(=O)N[C@@H](Cc1ccccc1)C(N)=O", "values": [
      {"measurement": "MIC", "setting": "H9", "result": 6, "unit": "µM"},
      {"measurement": "IC50", "setting": "[1]", "result": 0.15, "unit": "nM"}
    ]},
    {"smiles": "CC(C)CC(NC(=O)[C@H](Cc1ccccc1)C[C@H](O)[C@H](Cc1ccccc1)NC(=O)OC(C)(C)C)C(=O)NCCc1ccccc1", "note": "(stereo partly specified)", "values": [
      {"measurement": "IC50", "setting": "[1]", "result": 12, "unit": "nM"}
    ]},
    {"smiles": "CC(C)(C)OC(=O)N[C@@H](Cc1ccccc1)[C@@H](O)C[C@@H](Cc1ccccc1)C(=O)NCc1ccccc1", "values": [
      {"measurement": "MIC", "setting": "H9", "result": "> 50", "unit": "µM"},
      {"measurement": "IC50", "setting": "[1]", "result": 111, "unit": "nM"}
    ]},
    {"smiles": "CCC(C)C(NC(=O)[C@H](Cc1ccccc1)C[C@H](O)[C@H](Cc1ccccc1)NC(=O)OC(C)(C)C)C(=O)NCC(O)CO", "note": "(stereo partly specified)", "values": [
      {"measurement": "MIC", "setting": "H9", "result": 1.5, "unit": "µM"},
      {"measurement": "IC50", "setting": "[1]", "result": 0.15, "unit": "nM"}
    ]},
    {"smiles": "CC(C)C[C@H](NC(=O)[C@H](Cc1ccccc1)C[C@H](O)[C@H](Cc1ccccc1)NC(=O)[C@H](Cc1ccccc1)NC(=O)[C@H](Cc1ccccc1)NC(=O)OC(C)(C)C)C(=O)N[C@@H](Cc1ccccc1)C(N)=O", "note": "(HELM PEPTIDE1{[CC(C)(C)OC(=O)[*:2]].F.F.[O=C([C@H](Cc1ccccc1)C[C@H](O)[C@H](Cc1ccccc1)N[*:1])[*:2]].L.F.[am]}$$$$V2.0)", "values": [
      {"measurement": "MIC", "setting": "H9", "result": 50, "unit": "µM"},
      {"measurement": "IC50", "setting": "[1]", "result": 1, "unit": "nM"},
      {"measurement": "IC50", "setting": "Renin [3]", "result": 73, "unit": "nM"}
    ]},
    {"smiles": "CC(C)C[C@H](NC(=O)[C@H](Cc1ccccc1)C[C@H](O)[C@H](Cc1ccccc1)NC(=O)[C@H](Cc1ccccc1)NC(=O)OC(C)(C)C)C(=O)N[C@@H](Cc1ccccc1)C(N)=O", "values": [
      {"measurement": "IC50", "setting": "[1]", "result": 20, "unit": "nM"}
    ]},
    {"smiles": "CC(C)CC(NC(=O)[C@H](Cc1ccccc1)C[C@H](O)[C@H](Cc1ccccc1)NC(=O)OC(C)(C)C)C(=O)NCc1ccccc1", "note": "(stereo partly specified)", "values": [
      {"measurement": "MIC", "setting": "H9", "result": 3, "unit": "µM"},
      {"measurement": "IC50", "setting": "[1]", "result": 1.4, "unit": "nM"}
    ]}
  ]
}
